Broadly, the pEC50 is the EC50 on a negative log10 scale, so that one unit is a factor of ten. In general, clearance refers to the volume of plasma or blood freed of the substance per unit of time. Broadly, the half-life is how long it takes for the measured level to halve.

pEC50: −log10 of the molar value.

The text below walks through data of ChEMBL document CHEMBL3867488 (ACS Med Chem Lett, 2016).

Data set [1] has as its target T1, Oxysterols receptor LXR-alpha (Homo sapiens, UniProt Q13133).
T1 sequence (Q13133 whole entry): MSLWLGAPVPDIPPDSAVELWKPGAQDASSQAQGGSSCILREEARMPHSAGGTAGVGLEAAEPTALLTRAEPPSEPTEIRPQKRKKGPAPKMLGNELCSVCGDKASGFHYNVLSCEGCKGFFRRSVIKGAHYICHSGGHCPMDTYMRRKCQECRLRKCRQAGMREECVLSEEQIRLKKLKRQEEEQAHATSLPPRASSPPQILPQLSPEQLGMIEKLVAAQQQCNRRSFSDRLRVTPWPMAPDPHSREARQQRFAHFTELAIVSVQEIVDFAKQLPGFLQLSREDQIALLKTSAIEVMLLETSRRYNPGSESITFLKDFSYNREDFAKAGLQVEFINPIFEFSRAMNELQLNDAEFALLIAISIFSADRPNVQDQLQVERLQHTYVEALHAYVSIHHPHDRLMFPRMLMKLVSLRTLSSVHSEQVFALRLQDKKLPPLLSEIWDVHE
Description: Agonist activity at human LXR-alpha expressed in African green monkey CV1 cells measured after 18 to 20 hrs by luciferase reporter gene assay relative to pan agonist 1-(2,4-difluorobenzyl)-2-oxo-6-(4-phenoxyphenyl)-4-(trifluoromethyl)-1,2-dihydropyridine-3-carbonitrile. As to conditions: CV-1, human; read-out: Efficacy. The format is cell-based. For orientation: In a reporter assay the amount or activity of a reporter protein is the signal.

Data set [2] deals with T2, Oxysterols receptor LXR-beta (Homo sapiens, UniProt P55055).
T2 sequence (P55055 whole entry): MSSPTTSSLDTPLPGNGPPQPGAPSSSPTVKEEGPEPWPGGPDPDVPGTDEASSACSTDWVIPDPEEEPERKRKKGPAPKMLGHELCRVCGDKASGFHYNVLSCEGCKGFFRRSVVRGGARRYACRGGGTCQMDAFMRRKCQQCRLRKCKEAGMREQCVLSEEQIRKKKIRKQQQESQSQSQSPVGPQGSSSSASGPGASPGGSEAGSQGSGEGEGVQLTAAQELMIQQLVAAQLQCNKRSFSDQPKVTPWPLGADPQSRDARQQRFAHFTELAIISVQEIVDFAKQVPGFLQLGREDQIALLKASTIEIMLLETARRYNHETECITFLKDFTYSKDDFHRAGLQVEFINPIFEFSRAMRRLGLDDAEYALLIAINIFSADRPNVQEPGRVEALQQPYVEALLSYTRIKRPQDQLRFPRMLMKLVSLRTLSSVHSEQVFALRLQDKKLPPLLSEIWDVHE
Description: Agonist activity at LXR-beta in human HeLa cells assessed as induction of ABCA1 by beta-galactosidase/luciferase reporter gene assay. In kind it is cell-based. Summed up:
(§1)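 HeLa cells carrying endogenous LXRα and LXRβ receptors, transfected with an ABCA1 LXREx3 reporter construct; agonist-driven reporter induction measured.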

The target of data set [3] is T1, Oxysterols receptor LXR-alpha. Description: Agonist activity at human LXR-alpha expressed in African green monkey CV1 cells measured after 18 to 20 hrs by luciferase reporter gene assay. In kind it is cell-based, CV-1.
In data set [4] the target is T3, Oxysterols receptor LXR-beta (Homo sapiens) (UniProt P55055).
T3 sequence (whole entry): T2 sequence (P55055 whole entry)
Briefly: Agonist activity at LXR-beta in human HeLa cells assessed as induction of ABCA1 by beta-galactosidase/luciferase reporter gene assay relative to control. In kind it is cell-based. In short, it runs like this: as §1

Data set [5] addresses T2, Oxysterols receptor LXR-beta. Description: Agonist activity at LXR-beta in human whole blood assessed as ABCA1 gene induction by measuring ABCA1 mRNA level after 4 hrs by SYBR-Green dye-based Q-PCR analysis. The format is tissue-based.
The target of data set [6] is T3, Oxysterols receptor LXR-beta (Homo sapiens). Description: Agonist activity at LXR-beta in human whole blood assessed as ABCA1 gene induction by measuring ABCA1 mRNA level after 4 hrs by SYBR-Green dye-based Q-PCR analysis relative to pan agonist 2-(4-(5-(5-cyano-1-(2,4-difluorobenzyl)-6-oxo-4-(trifluoromethyl)-1,6-dihydropyridin-2-yl)thiophen-2-yl)-3-methylphenyl)acetic acid. In kind it is tissue-based.

A short description of data set [7]: Half life in cynomolgus monkey at 1 mg/kg, iv administered as 10 mins infusion by LC/MS/MS analysis. The settings on record: in vivo. The format is ADME, organism-based, Macaca fascicularis.
The nature of data set [8]: Clearance in cynomolgus monkey at 0.2 mg/kg, iv administered as cassette dose by LC/MS/MS analysis. In kind it is ADME, organism-based, Macaca fascicularis. As to conditions: in vivo.
A short description of data set [9]: Half life in cynomolgus monkey at 0.2 mg/kg, iv administered as cassette dose by LC/MS/MS analysis. As to conditions: in vivo. The format is ADME, organism-based, Macaca fascicularis.
The nature of data set [10]: Half life in human plasma. In kind it is ADME, cell-free. In short, it runs like this:
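Human plasma half-life was obtained from a clinical single ascending dose PK study.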

Data set [11] addresses Alpha-1-acid glycoprotein 1 (Homo sapiens, UniProt P02763). Description: Binding affinity to human alpha-1-AGP at 1 uM measured after 4 hrs by equilibrium dialysis method relative to control. The format is ADME. The settings on record: human alpha-1-acid glycoprotein, read-out: PB. (In general: Equilibrium dialysis compares concentrations on both sides of a semipermeable membrane.)

For data set [12], the target named is Albumin (Homo sapiens, UniProt P02768). Description: Binding affinity to human serum albumin at 1 uM measured after 4 hrs by equilibrium dialysis method relative to control. In kind it is ADME. The settings on record: human serum albumin, read-out: PB.
Chain of Albumin (P02768 whole entry): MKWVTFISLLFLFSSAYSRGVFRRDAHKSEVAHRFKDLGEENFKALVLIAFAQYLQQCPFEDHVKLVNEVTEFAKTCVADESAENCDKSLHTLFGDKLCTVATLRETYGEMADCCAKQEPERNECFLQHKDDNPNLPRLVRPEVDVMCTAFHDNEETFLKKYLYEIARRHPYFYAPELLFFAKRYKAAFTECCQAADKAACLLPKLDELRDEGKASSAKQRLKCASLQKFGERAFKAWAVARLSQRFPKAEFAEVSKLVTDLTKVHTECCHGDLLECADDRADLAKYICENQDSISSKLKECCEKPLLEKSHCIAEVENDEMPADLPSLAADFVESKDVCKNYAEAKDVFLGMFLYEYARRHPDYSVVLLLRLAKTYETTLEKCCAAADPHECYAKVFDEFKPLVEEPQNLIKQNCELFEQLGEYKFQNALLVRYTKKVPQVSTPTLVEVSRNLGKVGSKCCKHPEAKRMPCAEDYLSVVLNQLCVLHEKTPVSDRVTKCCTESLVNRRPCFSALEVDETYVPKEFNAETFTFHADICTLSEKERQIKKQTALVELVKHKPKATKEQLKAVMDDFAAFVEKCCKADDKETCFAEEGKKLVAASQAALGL
Data set [13] addresses T4, Alpha-1-acid glycoprotein (Rattus norvegicus, UniProt P02764).
T4 sequence (P02764 whole entry): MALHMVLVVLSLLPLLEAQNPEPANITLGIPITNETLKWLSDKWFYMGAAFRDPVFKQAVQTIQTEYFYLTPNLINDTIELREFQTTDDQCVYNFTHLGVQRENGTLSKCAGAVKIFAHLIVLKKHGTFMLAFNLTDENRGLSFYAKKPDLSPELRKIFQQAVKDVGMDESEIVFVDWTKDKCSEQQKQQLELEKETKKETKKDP
Description: Binding affinity to rat alpha-1-AGP at 1 uM measured after 4 hrs by equilibrium dialysis method relative to control. The format is ADME. As to conditions: rat alpha-1-acid glycoprotein, read-out: PB (converted).

Data set [14] in a line: Binding affinity to dog alpha-1-AGP at 1 uM measured after 4 hrs by equilibrium dialysis method relative to control. The format is ADME, Canis lupus familiaris. The settings on record: dog alpha-1-acid glycoprotein, read-out: PB (converted).
Data set [15] deals with T2, Oxysterols receptor LXR-beta. Description: Agonist activity at LXR-beta in human whole blood assessed as ABCG1 gene induction by measuring ABCA1 mRNA level after 4 hrs by SYBR-Green dye-based Q-PCR analysis. In kind it is tissue-based.
The target in data set [16] is T3, Oxysterols receptor LXR-beta (Homo sapiens). Description: Agonist activity at LXR-beta in human whole blood assessed as ABCG1 gene induction by measuring ABCA1 mRNA level after 4 hrs by SYBR-Green dye-based Q-PCR analysis relative to pan agonist 2-(4-(5-(5-cyano-1-(2,4-difluorobenzyl)-6-oxo-4-(trifluoromethyl)-1,6-dihydropyridin-2-yl)thiophen-2-yl)-3-methylphenyl)acetic acid. The format is tissue-based.

The species entered for data set [17] is Macaca fascicularis. Briefly: Agonist activity at LXR-beta in cynomolgus monkey whole blood assessed as ABCA1 gene induction by measuring ABCA1 mRNA level after 4 hrs by SYBR-Green dye-based Q-PCR analysis relative to control. The format is tissue-based.
A short description of data set [18]: Plasma concentration in cynomolgus monkey at 10 mg/kg, po qd administered via gavage for 14 days measured after 5 hrs of last-dose by LC/MS/MS analysis. In kind it is ADME, organism-based, Macaca fascicularis. Summed up:
(§2)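 Cynomolgus monkeys dosed daily for 14 days. On day 14, plasma drug concentration was taken 5 h post-dose. Plasma triglycerides were expressed as % elevation over baseline, with significance tested by ANOVA (p < 0.05).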

Data set [19] can be described thus: Effect on plasma triglyceride level in cynomolgus monkey at 10 mg/kg, po qd administered via gavage for 14 days measured after 24 hrs of last-dose relative to base line. In kind it is ADME, organism-based, Macaca fascicularis. The settings on record: in vivo. Summed up: as §2
Data set [20] concerns Cynomolgus monkey. Briefly: In vivo agonist activity at LXR-beta in cynomolgus monkey assessed as induction of ABCG1 gene at 10 mg/kg/day, po qd administered via gavage for 14 days. The format is functional, Macaca fascicularis. In short, it runs like this:
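Cynomolgus monkeys dosed daily for 14 days. ABCG1 mRNA induction measured in blood cells on day 14 and expressed as fold change. Plasma drug concentration taken about 5 h post-dose. Plasma triglycerides also measured against baseline, with significance by ANOVA.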

Chain of Alpha-1-acid glycoprotein 1 (P02763 whole entry): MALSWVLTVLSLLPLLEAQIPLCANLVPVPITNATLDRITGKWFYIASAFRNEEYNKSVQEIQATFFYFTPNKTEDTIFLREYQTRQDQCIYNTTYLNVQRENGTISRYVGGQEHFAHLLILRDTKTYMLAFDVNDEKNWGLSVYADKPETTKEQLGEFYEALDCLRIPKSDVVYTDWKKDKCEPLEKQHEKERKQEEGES

As for `CC(C)(O)c1cn(-c2ccc(-c3cccc(S(C)(=O)=O)c3)cc2)c(C(C)(C)c2ccccc2Cl)n1` [BMS-779788], the Emax in data set [1] was 38%. Moreover, the pEC50 in data set [2] is 7.48; in data set [3], 6.66; in data set [5], 5.92; in data set [15], 5.96. The results for the Efficacy in data set [4], in [6] and in data set [16] were 50%, 55% and 60%, respectively. Further, the t1/2 in data set [7] was 7.4 h. Also, the clearance in data set [8] was determined as 2.9 mL/min/kg. Moreover, the half-life in [9] is 534 min; in data set [10], 4.17 to 8.33 days. Moreover, the fraction unbound at 4 h, 1 µM in data set [11] was 0.001; in data set [12], 0.028 to 0.03; in [13] it was 0.08; in data set [14], 0.02.

Take `O=S(=O)(c1ccccc1)N(CC(F)(F)F)c1ccc(C(O)(C(F)(F)F)C(F)(F)F)cc1` [T091317]: the Efficacy in data set [17] came out at 100%. The molecule further came in with a concentration at 5 h in data set [18] of 200 nM. The molecule also came in with an Activity in data set [19] of 140%. Further, in data set [20], the “fold change (FC)” value is 6.
